# Laboratory results as given in ChEMBL document CHEMBL4400518, “Synthesis, antimicrobial and cytotoxic activities, and molecular docking studies of N-arylsulfonylindoles containing an aminoguanidine, a semicarbazide, and a thiosemicarbazide moiety” (Eur J Med Chem, 2019).
# Experiments:
# Type in all cases: functional
# Staphylococcus aureus [1] = test: Antibacterial activity against Staphylococcus aureus CMCC(B) 26003 measured after 24 hrs by ELISA; conditions: CMCC(B) 26003, 24 h
# Method in brief: (§1)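 Broth microdilution MIC. Mid-log bacteria in MHB or TSB diluted 1000-fold, inoculated at 10^5 CFU/mL. Compounds added from DMSO stocks; final DMSO at most 0.05%. Incubation 24 h at 37 °C. Growth read as absorbance at 630 nm. MIC taken as the lowest concentration giving complete growth inhibition. Three independent experiments.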
# Staphylococcus aureus [2] = test: Antibacterial activity against Staphylococcus aureus CMCC 25923 measured after 24 hrs by ELISA; conditions: CMCC 25923, 24 h; method in brief: as §1
# Streptococcus pyogenes = test: Antibacterial activity against Streptococcus pyogenes CMCC 32067 measured after 24 hrs by ELISA; conditions: CMCC 32067, 24 h; method in brief: as §1
# Streptococcus pneumoniae = test: Antibacterial activity against Streptococcus pneumoniae CMCC 31968 measured after 24 hrs by ELISA; conditions: CMCC 31968, 24 h
# Enterococcus faecalis = test: Antibacterial activity against Enterococcus faecalis CMCC 29212 measured after 24 hrs by ELISA; conditions: CMCC 29212, 24 h; method in brief: as §1
# Bacillus subtilis = test: Antibacterial activity against Bacillus subtilis CMCC 63501 measured after 24 hrs by ELISA; conditions: CMCC 63501, 24 h; method in brief: as §1
# Escherichia coli [3] = test: Antibacterial activity against Escherichia coli CMCC 25922 measured after 24 hrs by ELISA; conditions: CMCC 25922, 24 h; method in brief: as §1
# Escherichia coli [4] = test: Antibacterial activity against Escherichia coli CMCC 44568 measured after 24 hrs by ELISA; conditions: CMCC 44568, 24 h; method in brief: as §1
# Pseudomonas aeruginosa [5] = test: Antibacterial activity against Pseudomonas aeruginosa CMCC 27853 measured after 24 hrs by ELISA; conditions: CMCC 27853, 24 h; method in brief: as §1
# Pseudomonas aeruginosa [6] = test: Antibacterial activity against Pseudomonas aeruginosa CMCC 10104 measured after 24 hrs by ELISA; conditions: CMCC 10104, 24 h; method in brief: as §1
# Staphylococcus aureus [7] = test: Antibacterial activity against methicillin-resistant Staphylococcus aureus ATCC 43300 measured after 24 hrs by ELISA; conditions: ATCC 43300, 24 h
# Method in brief: (§2)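 Broth serial dilution MIC. Mid-log bacteria in Mueller-Hinton or Tryptone Soya broth, diluted 1000-fold and inoculated at 10^5 CFU/mL. Compounds from DMSO stock, final DMSO ≤0.05%. Incubated 24 h at 37 °C; growth read as absorbance at 630 nm. MIC is the lowest concentration giving complete growth inhibition. Three independent experiments.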
# Staphylococcus aureus [8] = test: Antibacterial activity against methicillin-resistant Staphylococcus aureus ATCC 33591 measured after 24 hrs by ELISA; conditions: ATCC 33591, 24 h; method in brief: as §2
# Escherichia coli [9] = test: Antibacterial activity against multidrug-resistant Escherichia coli ATCC BAA-196 measured after 24 hrs by ELISA; conditions: ATCC BAA-196, 24 h; method in brief: as §2
# Pseudomonas aeruginosa [10] = test: Antibacterial activity against multidrug-resistant Pseudomonas aeruginosa ATCC BAA-2111 measured after 24 hrs by ELISA; conditions: ATCC BAA-2111, 24 h; method in brief: as §2
MIC (Staphylococcus aureus [1]),MIC (Staphylococcus aureus [2]),MIC (Streptococcus pyogenes),MIC (Streptococcus pneumoniae),MIC (Enterococcus faecalis),MIC (Bacillus subtilis),MIC (Escherichia coli [3]),MIC (Escherichia coli [4]),MIC (Pseudomonas aeruginosa [5]),MIC (Pseudomonas aeruginosa [6]),Compound,MIC (Staphylococcus aureus [7]),MIC (Staphylococcus aureus [8]),MIC (Escherichia coli [9]),MIC (Pseudomonas aeruginosa [10])
5.22 µM,10.4 µM,5.22 µM,83.5 µM,20.9 µM,10.4 µM,20.9 µM,20.9 µM,334 µM,> 334 µM,CC/C(=N/NC(=N)N)c1cn(S(=O)(=O)c2ccc(C)cc2)c2ccccc12,,,,
286 µM,> 286 µM,> 286 µM,> 286 µM,> 286 µM,8.93 µM,> 286 µM,> 286 µM,> 286 µM,> 286 µM,C/C(=N/NC(N)=O)c1cn(S(=O)(=O)c2ccc(C)cc2)c2ccc(Br)cc12,,,,
22.5 µM,22.5 µM,22.5 µM,1.4 µM,45.1 µM,22.5 µM,45.1 µM,11.3 µM,90.1 µM,45.1 µM,C/C(=N/NC(=N)N)c1cn(S(=O)(=O)c2ccccc2)c2ccccc12,,,,
346 µM,> 346 µM,> 346 µM,> 346 µM,> 346 µM,346 µM,> 346 µM,> 346 µM,> 346 µM,> 346 µM,C/C(=N/NC(N)=O)c1cn(S(=O)(=O)c2ccc(C)cc2)c2ccccc12,,,,
360 µM,> 360 µM,> 360 µM,> 360 µM,> 360 µM,89.9 µM,> 360 µM,> 360 µM,> 360 µM,> 360 µM,C/C(=N/NC(N)=O)c1cn(S(=O)(=O)c2ccccc2)c2ccccc12,,,,
295 µM,295 µM,> 295 µM,> 295 µM,36.9 µM,295 µM,> 295 µM,> 295 µM,> 295 µM,> 295 µM,C/C(=N/NC(N)=O)c1cn(S(=O)(=O)c2ccccc2)c2ccc(Br)cc12,,,,
4.47 µM,4.47 µM,> 286 µM,1.12 µM,8.95 µM,4.47 µM,17.9 µM,4.47 µM,> 286 µM,> 286 µM,CC/C(=N/NC(=N)N)c1cn(S(=O)(=O)c2ccccc2)c2ccc(Br)cc12,,,,

# More lines, now with the values behind:
Compound,MIC (Staphylococcus aureus [1]),MIC (Staphylococcus aureus [2]),MIC (Streptococcus pyogenes),MIC (Streptococcus pneumoniae),MIC (Enterococcus faecalis),MIC (Bacillus subtilis),MIC (Escherichia coli [3]),MIC (Escherichia coli [4]),MIC (Pseudomonas aeruginosa [5]),MIC (Pseudomonas aeruginosa [6]),MIC (Staphylococcus aureus [7]),MIC (Staphylococcus aureus [8]),MIC (Escherichia coli [9]),MIC (Pseudomonas aeruginosa [10])
CC/C(=N/NC(=N)N)c1cn(S(=O)(=O)c2ccccc2)c2ccccc12,21.7 µM,21.7 µM,10.8 µM,10.8 µM,43.4 µM,> 347 µM,43.4 µM,43.4 µM,173 µM,43.4 µM,,,,
C/C(=N/NC(=N)N)c1cn(S(=O)(=O)c2ccccc2)c2ccc(Br)cc12,4.62 µM,4.62 µM,296 µM,4.62 µM,9.24 µM,9.24 µM,18.5 µM,9.24 µM,> 296 µM,> 296 µM,,,,
N=C(N)N/N=C\c1cn(S(=O)(=O)c2ccccc2)c2ccccc12,5.87 µM,11.7 µM,> 375 µM,46.9 µM,46.9 µM,11.7 µM,> 375 µM,23.5 µM,46.9 µM,23.5 µM,,,,
COc1c(N2CCNC(C)C2)c(F)cc2c(=O)c(C(=O)O)cn(C3CC3)c12 (stereo not drawn) [GATIFLOXACIN],0.33 µM,0.33 µM,> 341 µM,> 341 µM,2.67 µM,5.33 µM,0.33 µM,0.33 µM,5.33 µM,5.33 µM,1.33 µM,0.67 µM,1.33 µM,2.66 µM
COc1c(N2C[C@@H]3CCCN[C@@H]3C2)c(F)cc2c(=O)c(C(=O)O)cn(C3CC3)c12 [MOXIFLOXACIN],0.31 µM,0.31 µM,> 319 µM,> 319 µM,,,0.31 µM,0.31 µM,,9.98 µM,1.25 µM,0.62 µM,1.25 µM,
Cc1onc(-c2ccccc2)c1C(=O)N[C@@H]1C(=O)N2[C@@H]1SC(C)(C)[C@@H]2C(=O)O [OXACILLIN],0.31 µM,0.31 µM,> 319 µM,> 319 µM,319 µM,> 319 µM,319 µM,> 319 µM,> 319 µM,> 319 µM,160 µM,19.9 µM,,
CC1(C)S[C@@H]2[C@H](NC(=O)Cc3ccccc3)C(=O)N2[C@H]1C(=O)O [PENICILLIN G],0.37 µM,0.37 µM,> 383 µM,> 383 µM,383 µM,383 µM,383 µM,> 383 µM,> 383 µM,95.8 µM,95.8 µM,> 95.8 µM,,
